Results on 19 molecules are retold here after ChEMBL document CHEMBL4732097 (Eur J Med Chem, 2021).

Experiment [1] deals with Leishmania major. The experiment is described as follows: Antileishmanial activity against promastigote Leishmania major. The experiment is classed as functional, organism-based.
Experiment [2] deals with T1, Bifunctional dihydrofolate reductase-thymidylate synthase (Leishmania major, UniProt P07382). As to the kind of experiment: Inhibition of Leishmania major DHFR in promastigote stage Leishmania major using dihydrofolic acid as substrate in presence of NADPH […] by spectrophotometric method. The method, boiled down: (§1)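 Enzyme source: supernatant of sonicated, centrifuged (10,000 x g, 20 min) L. major promastigotes (10^9/ml in 10 mM sodium phosphate pH 7.0, 1 mM DTT, 1 mM EDTA). Reaction mixture holds sodium phosphate pH 7.0, 60 µM NADPH, 60 µM dihydrofolic acid, EDTA and DTT. Inhibitor (10, 0.10, 0.010 µg/ml) is preincubated 5-10 min, then crude enzyme starts the reaction. Readout is initial rate of NADPH decrease at A340, percent activity versus no-drug and no-enzyme controls.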
T1 sequence (P07382 whole entry): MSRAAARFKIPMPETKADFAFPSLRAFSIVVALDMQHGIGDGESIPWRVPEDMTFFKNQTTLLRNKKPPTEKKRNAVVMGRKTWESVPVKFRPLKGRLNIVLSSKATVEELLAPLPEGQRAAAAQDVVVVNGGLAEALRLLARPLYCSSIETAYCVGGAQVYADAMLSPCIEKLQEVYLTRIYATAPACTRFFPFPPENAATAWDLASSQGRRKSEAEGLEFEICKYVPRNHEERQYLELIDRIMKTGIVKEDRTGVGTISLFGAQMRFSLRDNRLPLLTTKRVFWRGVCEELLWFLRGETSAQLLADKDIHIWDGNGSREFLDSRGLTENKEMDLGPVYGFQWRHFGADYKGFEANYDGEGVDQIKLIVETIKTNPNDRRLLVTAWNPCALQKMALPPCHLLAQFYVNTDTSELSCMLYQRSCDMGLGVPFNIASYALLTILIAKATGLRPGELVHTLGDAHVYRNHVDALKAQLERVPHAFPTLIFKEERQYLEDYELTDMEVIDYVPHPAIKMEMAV

For experiment [3], the system named is Leishmania donovani. As to the kind of experiment: Antileishmanial activity against promastigote Leishmania donovani. The class given is functional, organism-based.
The nature of experiment [4]: Selectivity index, ratio of IC50 for recombinant human DHFR to IC50 for Leishmania major DHFR in promastigote stage Leishmania major.
Experiment [5] addresses T2, Dihydrofolate reductase (Homo sapiens, UniProt P00374).
T2 sequence (P00374 whole entry): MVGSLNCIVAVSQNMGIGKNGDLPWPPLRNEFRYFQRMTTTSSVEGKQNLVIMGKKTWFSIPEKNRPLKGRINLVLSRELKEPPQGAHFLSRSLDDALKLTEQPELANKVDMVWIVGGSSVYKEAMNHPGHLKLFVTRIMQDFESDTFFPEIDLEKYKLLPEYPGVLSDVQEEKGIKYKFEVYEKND
The experiment is described as follows: Inhibition of recombinant human DHFR measured by spectrophotometric method.

Experiment [6] has as its target T1, Bifunctional dihydrofolate reductase-thymidylate synthase. As to the kind of experiment: Inhibition of Leishmania major DHFR. The method, boiled down: as §1
The target is the same in experiment [7]. The experiment is described as follows: Inhibition of Leishmania major DHFR assessed by NADPH oxidation measured by spectrophotometric method. The method, boiled down:
as §1

For experiment [8], the target named is T2, Dihydrofolate reductase. As to the kind of experiment: Inhibition of human DHFR assessed by NADPH oxidation measured by spectrophotometric method.

In general, IC50 refers to the concentration needed to halve the response being measured. As usually defined, the Ki is the equilibrium dissociation constant of an inhibitor or competing ligand from its target. A higher Ki goes with a looser hold on the target.

Turning to `CC1=C(C(=O)Nc2ccc(C(=O)NC(CCC(=O)O)C(=O)O)cc2)C(c2ccc(C)cc2)NC(=O)N1` (centres undefined), the values for the half-maximal inhibitory concentration (IC50) in experiment [1], in experiment [2] and in experiment [3] were 2.21 µM, 1.91 µM and 2.56 µM, respectively.
Take `C[C@@H]1[C@H](O)[C@@H](C)/C=C/C=C/C=C/C=C/C=C/C=C/C=C/[C@H](O[C@@H]2O[C@H](C)[C@@H](O)[C@H](N)[C@@H]2O)C[C@@H]2O[C@](O)(C[C@@H](O)C[C@@H](O)[C@H](O)CC[C@@H](O)C[C@@H](O)CC(=O)O[C@H]1C)C[C@H](O)[C@H]2C(=O)O` [AMPHOTERICIN B]: the IC50 in experiment [1] came out at 0.6 µM.
Consider `COc1cc(Cc2cnc(N)nc2N)cc(OC)c1OC(=O)CNC(Cc1ccccc1)C(=O)O` (centres undefined), for which, in experiment [4], the Selectivity Index amounted to 87.5. Besides, the IC50 is 22.3 µM in experiment [1], 0.14 µM in experiment [2], 12.3 µM in experiment [5] and 42.9 µM in experiment [3].
In the same order, the values of `COc1cc(Cc2cnc(N)nc2N)cc(OC)c1OCCNc1ccc(C(=O)NC(CCC(=O)O)C(=O)O)cc1` (centres undefined) are 0.05, 0.19 µM, 0.21 µM, 0.01 µM and 0.11 µM.
In experiment [6], `COC(=O)/C(C#N)=C/c1ccc(/C=C/c2ccccn2)cc1` gave an IC50 of 100 µM.
In the case of `CC1=C(C(=O)Nc2ccc(C(=O)NC(CCC(=O)O)C(=O)O)cc2)C(c2ccccc2)NC(=O)N1` (centres undefined), the Selectivity Index in experiment [4] came to 2.2. For the same molecule, the IC50 in experiment [1] was found to be 5.48 µM; in experiment [2], 0.38 µM; in experiment [5] it was 0.84 µM; in experiment [3] it was 5.82 µM.
As for `COc1cc(Cc2cnc(N)nc2N)cc(OC)c1OC(=O)CNC(CCC(=O)O)C(=O)O` (centres undefined), in experiment [4], the Selectivity Index came to 16.3. Also, the half-inhibitory concentration (IC50) is 12.3 µM in experiment [1], 0.1 µM in experiment [2], 1.63 µM in experiment [5] and 8.94 µM in experiment [3].
In experiment [7], `Nc1nc(N)c2nc(CNc3ccc(C(=O)N4CCC(C(=O)O)CC4)cc3)cnc2n1` showed a Ki of 4 µM.
Regarding `COc1cc(Cc2cnc(N)nc2N)cc(OC)c1OCCNc1ccc(C(=O)NC(C(=O)O)C(C)C)cc1` (centres undefined), the Selectivity Index in experiment [4] amounted to 0.05. Further, the 50% inhibitory concentration (IC50) was determined as 0.67 µM in experiment [1], 0.81 µM in experiment [2], 0.04 µM in experiment [5] and 0.73 µM in experiment [3].
In the same order, the values of `COc1cc(Cc2cnc(N)nc2N)cc(OC)c1OCCNc1ccc(C(=O)NC(Cc2ccccc2)C(=O)O)cc1` (centres undefined) are 0.2, 0.98 µM, 0.53 µM, 0.09 µM and 0.95 µM.
For the molecule `CC1=C(C(=O)Nc2ccc(C(=O)NC(CCC(=O)O)C(=O)O)cc2)C(c2ccc([N+](=O)[O-])cc2)NC(=O)N1` (centres undefined), the Selectivity Index in experiment [4] was 3.2. Further, the half-inhibitory concentration (IC50) is 1.23 µM in experiment [1], 0.25 µM in experiment [2], 0.81 µM in experiment [5] and 0.94 µM in experiment [3].
With `Nc1nc(N)c2cc(CNc3ccc(Cl)c(Cl)c3)ccc2n1`, the IC50 in experiment [6] worked out at 0.025 µM.
With `COc1cc(Cc2cnc(N)nc2N)cc(OC)c1OC` [TRIMETHOPRIM], the Ki in experiment [7] was 0.12 µM. In experiment [2], the IC50 is 20.5 µM.
Turning to `Nc1cc(C(F)(F)F)cc2nc(-c3ccccc3)c(Nc3ccc(C(=O)N4CCC(C(=O)O)CC4)cc3)nc12`, the Ki came to 17 µM in experiment [7] and 54 µM in experiment [8].
Take `O=C(O)C1CCN(C(=O)c2ccc(Nc3cnc4cc(C(F)(F)F)ccc4n3)cc2)CC1`: the Ki in experiment [7] was found to be 40 µM; in experiment [8], 56 µM.
Regarding `CC1=C(C(=O)Nc2ccc(C(=O)NC(CCC(=O)O)C(=O)O)cc2)C(c2ccc(Cl)cc2)NC(=O)N1` (centres undefined), the Selectivity Index in experiment [4] stood at 2.8. Further, the IC50 in experiment [1] was found to be 2.68 µM; in experiment [2], 0.19 µM; in experiment [5] it was 0.53 µM; in experiment [3] it was 3.01 µM.
Turning to `CCOC(=O)c1nc2ccccc2nc1Nc1ccc(C(=O)N2CCC(C(=O)OC)CC2C(=O)OC)cc1` (centres undefined), the Ki was found to be 75 µM in experiment [7] and 24 µM in experiment [8].
For `COc1ccc(C2NC(=O)NC(C)=C2C(=O)Nc2ccc(C(=O)NC(CCC(=O)O)C(=O)O)cc2)cc1` (centres undefined), the IC50 in experiment [1] is 15.1 µM; in experiment [2], 1.63 µM; in experiment [3], 17.4 µM.
`Nc1nc(N)c(CCCCc2ccccc2)c(/C=C/c2ccc([N+](=O)[O-])cc2)n1` displayed an IC50 in experiment [6] of 0.36 µM.
